# Many of the other results were omitted from the sample, so hits are more common in it than they were.
# Lmaj promast: Leishmania major promastigote growth inhibition; Leishmania major promastigotes, resazurin fluorescence viability; inhibition, % at 10 µM; actives 9% (n = 200,000); AID 1063; in the data active = inhibition above about 50%;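 also: promastigotes grown with compound for 44 hours at 28 °C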
# Redox H2O2 prof: compounds producing H2O2 with reducing agent – biochemical, NIH compound library profiling, artefact control for MLSCN library redox annotation, primary screen; DTT-dependent redox cycling H2O2, phenol red/HRP absorbance; 100% = 100 µM peroxide control, 0% = buffer; activation, % at 10 µM; actives 0.03% (n = 200,000); AID 878;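 active = activation of at least 50% relative to the plate's high and low controls in the primary single-dose screen; inactive = activation below 50%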;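 also: compound incubated with DTT at 0.8 mM final as the reducing agent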
# T cruzi inh: T. cruzi replication inhibition. T. cruzi beta-gal in NIH3T3, luminescence, 90 h. inhibition, % (concentration not given with the values). actives 1.4% (n = 300,000). AID 1885;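 active = mean inhibition across valid replicates above about 55%, limit read from the data; inconclusive = mean below that limit but half or more replicates reach it; inactive = mean below it, under half of replicates reach it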;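 also: signal also drops with host cell toxicity which is not excluded here; 0% = plate median of DMSO wells and 100% = zero luminescence signal; higher percent means less beta-gal luminescence so fewer parasites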
#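 Material: NIH/3T3 host cells with β-galactosidase reporter T. cruzi; Input: 5,000 host fibroblasts per well; Medium: DMEM, 2% fetal bovine serum; Compound: 50 nL DMSO compound solution per well; Schedule: 3 h host attachment, then at least 90 h co-culture; Detection: luminescent β-galactosidase signal after 60 min lysis.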
# Hep lipid drop: modulators of hepatic lipid droplet formation; actives 0.4% (n = 240,000); inhibition, % at 6.5 µM; AML12 mouse hepatocytes, oleate lipid droplets, BODIPY imaging;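 active = lipid droplet intensity inhibited by at least 50%, with more than 500 cells counted; inconclusive = wells with under 300 cells, treated as cytotoxic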
#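 Material – AML12 mouse liver cells · Also added – oleate loading, 100 µM · Compound dosing – 6.5 µM single-point dosing · Times – overnight treatment with compound plus oleate · Measured by – fluorescence imaging, 20x objective, two fields per well · Read-out – percent inhibition of filter-corrected integrated lipid droplet intensity per well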
# MPTP block: permeability transition pore inhibition; actives 1.4% (n = 360,000); isolated mouse mitochondria, Ca2+ swelling absorbance, 30 min; inhibition, % at 10 µM;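 active = inhibition of 50% or more, scaled per plate between neutral and stimulator controls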;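 also: 0% = DMSO wells given calcium and 100% = 1 mM EGTA wells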
# Starred values were filed as active, the others as inactive; ? = inconclusive; / = not tested or not shown.
SMILES,Lmaj promast,Redox H2O2 prof,T cruzi inh,Hep lipid drop,MPTP block
O=C(Cc1ccc(S(=O)(=O)N2CCOCC2)s1)Nc1cc(C(F)(F)F)ccc1N1CCCC1,/,/,2,/,-1
COc1ccccc1NS(=O)(=O)c1ccc2ccccc2c1,/,/,12,-15,1
CCc1ccc(/C=C2\SC(=S)N(CCC(=O)N3CCN(C)CC3)C2=O)cc1,99*,1,12,4,-2
CC(C)C(NC(=O)c1ccccc1)C(=O)N1CCN(C/C=C/c2ccccc2)CC1 (stereo unspecified),/,/,/,/,-1
Cc1ccc(S(=O)(=O)N(CC(=O)Nc2cccc(N(C)S(C)(=O)=O)c2)c2ccc(Cl)c(Cl)c2)cc1,67*,-1,70*,-30,14
CCCN1CCN(C(=O)c2ccc(S(=O)(=O)N(C)c3ccccc3OC)cc2)CC1,/,/,/,/,-2
COC(=O)C(C)Sc1nc2c(cnn2-c2ccc(Cl)cc2)c(=O)[nH]1 (stereo unspecified),/,/,-8,5,-1
O=C(NCC(c1cccnc1)N1CCN(c2ccc(F)cc2)CC1)C1CCCCC1 (stereo unspecified),74*,-1,36,/,-2
COc1ccc2o/c(=N\O)c(C(=O)Nc3ccc(C)cc3)cc2c1,50*,0,-26,-7,1
COc1ccccc1OCC(=O)/C=C1/N(C)c2ccccc2C1(C)C,57*,0,22,6,12
Cc1cccc(Nc2cc(C)c3c(O)cccc3n2)c1C,99*,2,46,-38,16
COc1cccc(NC(=S)N(CCCN2CCCC2)Cc2ccco2)c1,44,0,-10,-4,-3
COc1ccccc1C1CC(c2ccc(NS(C)(=O)=O)cc2)=NN1C(=O)c1ccccc1 (stereo unspecified),77*,0,9,21,4
COc1cccc(CNCC(=O)NC(=O)NC2CCCC2)c1,/,/,/,/,1
CCn1c(NCc2ccccc2Cl)nc2ccccc21,51*,-1,-9,-7,-16
COc1ccc(/C=N/NC(=O)CNS(=O)(=O)c2ccccc2)cc1,/,/,/,/,0
Cc1ccccc1-c1ccc(CN2CCN(C)C(CCO)C2)cc1 (stereo unspecified),/,/,58*,-1,1
Cc1cccc(C)c1NC1=C(Cl)C(=O)OC1OC(C)C (stereo unspecified),50*,0,4,-22,0
COc1cc(CN2CCN(Cc3ccc(SC)cc3)CC2)cc(OC)c1O,88*,-1,24,6,1
CCC(C)(C)n1nnnc1C(c1cc2ccc(C)cc2[nH]c1=O)N(Cc1cccnc1)Cc1ccco1 (stereo unspecified),83*,0,13,62*,3
CCOC(=O)C1(C)CCCN1C(=O)c1ccc2ccccc2c1 (stereo unspecified),/,/,/,/,0
COc1cccc(Cn2cccc(NC(=O)NC3CCCCC3)c2=O)c1,99*,3,-7,-2,0
O=C(CNC(=O)COc1ccccc1)NCc1ccccc1F,-7,0,1,-3,0
O=C(O)CSc1nnc2c(n1)[nH]c1ccccc12,-9,0,-20,12,-2
O=C(CCl)N=c1sccn1Cc1ccccc1Cl,/,/,61*,?,1
SMILES,Lmaj promast,Redox H2O2 prof,T cruzi inh,Hep lipid drop,MPTP block
O=C1CSC(=S)N1CC1CCCO1 (stereo unspecified),81*,-1,1,/,0
O=C(COC(=O)C1CC1)Nc1ccccc1Sc1ccccc1,-5,4,3,-1,1
COc1ccccc1NC(=O)C1=C(C)Nc2nnnn2C1c1ccccn1 (stereo unspecified),85*,-2,8,6,0
O=C(COc1ccc(C(=O)c2ccccc2)cc1)NC1CCCCC1,53*,0,-42,17,3
C=Cc1ccc(COC(=O)c2cn(CC)c3nc(C)ccc3c2=O)cc1,/,/,0,1,2
CCOC(=O)c1cc(-c2ccccc2)n(CC(=O)Nc2cc(OC)cc(OC)c2)c1C,96*,0,26,18,38
COCCCNCCCCOc1ccc(OCc2ccccc2)cc1,99*,-1,44,-14,3
Cc1ccc(S(=O)(=O)N2CN(Cc3ccco3)c3nc4ccccc4nc32)cc1,58*,-4,14,/,-1
CCC(=O)c1ccc(OCC(=O)N2CCc3cc(OC)c(OC)cc3C2)cc1,1,0,/,-14,2
O=C(c1ccc(S(=O)(=O)N2CCCCCC2)cc1)N1CCC(CN2C(=O)c3cccc4cccc(c34)C2=O)CC1,80*,-1,45,-34,-1
Cc1ccc(Cn2c(NS(=O)(=O)c3ccccc3)nc3ccccc32)cc1,11,-1,21,/,4
CCOc1ccc2ccccc2c1/C=N/NC(=O)CNC(=O)c1ccccc1F,/,/,-1,12,2
Cc1ccc(Nc2nc(-c3c(C)nc4ccccn34)cs2)cc1,93*,-3,39,/,23
Cn1c(C2CCCCC2)nc2ccccc21,/,/,-9,-8,0
Cc1cc(Cn2nc(C(=O)NCC3CC3)cc2-c2ccccc2)on1,/,/,9,/,0
CN(C)CCNc1oc(-c2ccccc2Cl)nc1S(=O)(=O)c1ccccc1,/,/,/,/,-1
CC(NC(=O)COC(=O)c1cccc(S(=O)(=O)N2CCCC2)c1)c1ccccc1 (stereo unspecified),/,/,/,/,1
CCCN1C(=O)/C(=C/C=C2\N(CC)c3ccccc3C2(C)C)SC1=S,14,-6,37,/,18
C[C@@H]1CN([C@H](C)CO)C(=O)CCCn2cc(nn2)CO[C@H]1CN(C)C(=O)c1ccc2ccn(C)c2c1,/,/,/,/,1
O=C(NCc1ccccc1)c1ccc(S(=O)(=O)N2CCCC2)cc1,2,-6,-17,-10,-1
COc1cccc(CN2CCN(Cc3ccc(O)cc3)CC2CCO)c1 (stereo unspecified),69*,-10,-13,-21,-3
COc1ccc(-c2nnc(SCC(=O)N(C)C3CCS(=O)(=O)C3)n2CC(C)C)cc1 (stereo unspecified),/,/,/,/,1
COc1cccc(/C=N/NC(=O)c2c(-c3ccccc3)noc2C)c1O,95*,2,-7,/,-1
Cc1ccccc1NS(=O)(=O)c1cc(C(=O)N2CCCC2)ccc1Cl,/,/,-1,15,0
COc1cccc(CNc2ccc(C(=O)O)cc2)c1OCc1ccccc1,-8,0,9,7,-2
SMILES,Lmaj promast,Redox H2O2 prof,T cruzi inh,Hep lipid drop,MPTP block
O=C(CCl)c1ccc2c(c1)CCN2C(=O)C1CCCCC1,100*,-1,90*,5,-4
CC(C)N1CCc2c(sc(NC(=O)Cc3ccccc3)c2C(N)=O)C1,/,/,-14,0,0
CCOC(=O)CCc1c(C)nc(-n2[nH]c(C)c(CCO)c2=O)[nH]c1=O,-5,-1,7,2,0
Cc1ccc(SCc2cc(=O)[nH]c(Nc3nc(C)c4cccc(C)c4n3)n2)cc1,8,-2,42,/,-3
COc1ccc(NC(=O)Cn2ncc(Cl)c(Cl)c2=O)cc1S(=O)(=O)N1CCOCC1,87*,5,-31,2,1
COC(=O)NCC(c1cccnc1)N1CCN(c2ccccc2F)CC1 (stereo unspecified),56*,0,44,-1,-1

# Compound activity from PubChem.
